The series is described as follows: Toxicity liver stage against HepG2, at 10uM. It counts as cell-based. On the set-up: test concentration 10 uM, cell line HepG2-A16-CD81EGFP. The following applies: human, HepG2-A16-CD81EGFP cells; read-out: INHIBITION
Put shortly:
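Uninfected HepG2-A16-CD81EGFP cells, 3 × 10^3 per well, 1536-well, plated on prespotted compound at 10 μM final, parasite-free screening media added to match infected plates; puromycin 10 μM positive, DMSO 0.5% negative; run in parallel with 48 h PbLuc assay at 37 °C, 5% CO2; viability by CellTiter-Glo luminescence, normalized to controls.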
Turning to `O=c1c(S(=O)(=O)N2CCCC2)cccn1Cc1ccc(F)cc1Cl`, the cytotoxicity at 10 µM is 12%.
As to `O=C(c1cc(Br)ccc1-n1cnnn1)N1CCCCC1`, the cytotoxicity at 10 µM is -1.25%.
Consider `O=c1[nH]c2c(c(=O)n1C1CCCCC1)CCC2Nc1ccccn1` (stereo not given), for which the cytotoxicity at 10 µM is -8.02%.
Regarding `CC1CCN(c2nc3ncc4c(c3c(=O)[nH]2)CC(C)(C)CC4=O)CC1`, the cytotoxicity at 10 µM stood at 3.49%.
Take `CNC(=O)c1cc(S(=O)(=O)C(C)C)cs1`: the cytotoxicity at 10 µM worked out at 5.08%.
For the compound `COc1ccc(OC)c(C(C)Nc2ncnc3c2NC(=O)CN3)c1` (stereo not given), the cytotoxicity at 10 µM was 10.6%.
Turning to `CC1(C(N)=O)CN(S(=O)(=O)c2cccc(F)c2)CCO1` (stereo not given), the cytotoxicity at 10 µM is 6.73%.
On to `Cc1noc(C(C)C)c1C(=O)NCC1CCCN1Cc1ccccc1` (stereo not given), for which the cytotoxicity at 10 µM was -4.45%.
On to `Cc1[nH]ncc1CCCNC(=O)N1CCC(CC(N)=O)CC1`, for which the cytotoxicity at 10 µM worked out at 5.45%.
Consider `COc1ccc(Cl)c(NCC(=O)NCC(=O)N2CCCC2)c1`, for which the cytotoxicity at 10 µM was -5.7%.
In the case of `CCOc1ccc(NS(=O)(=O)c2cc(C)c(C(=O)O)s2)cc1F` it was -3.24%.
Turning to `CC(C)C(=O)NCCC(=O)N1CCN(c2ccccn2)CC1`, the cytotoxicity at 10 µM is -6.13%.
On to `CCOc1cncc(N2CCCC2c2nnc3n2CCCCC3)n1` (stereo not given), for which the cytotoxicity at 10 µM is -5.93%.
To `O=C(NCCn1ccnc1)c1cncc(Br)c1` belongs 17.7%.
On to `CC(=O)NCCC(=O)NCC1(c2c(F)cccc2F)CCCC1`, for which the cytotoxicity at 10 µM was -2.75%.
As for `CC(C)(C)CC(=O)Nc1ccc(S(C)(=O)=O)nc1`, the cytotoxicity at 10 µM was -3.05%.
As to `CC1CCCCN1S(=O)(=O)NCc1cccnc1OC1CCCC1` (stereo not given), the cytotoxicity at 10 µM is -89.8%.
In the case of `CNC(=O)CCN1CCCC1c1ccccc1Br` (stereo not given), the cytotoxicity at 10 µM is 15.3%.
In the case of `Cc1cc(C(=O)N2CCC(N3CCNC3=O)CC2)nn1C(C)(C)C` it was 5.56%; in that of `CCCN(CC(F)(F)F)C(=O)c1cc(F)cc2[nH]cnc12`, 3.19%; in that of `CN(C)C(=O)c1cnc2n1CCN(Cc1ccncc1)C2`, -69.4%.
In the case of `CC(C)C1CN(S(C)(=O)=O)CCCN1Cc1ccc(F)cc1` (stereo not given), the cytotoxicity at 10 µM came out at 1.81%.
As for `CCCn1cc(S(=O)(=O)N[C@H]2CN(C(C)=O)C[C@@H]2C2CC2)cn1`, the cytotoxicity at 10 µM was -1.48%.
In the case of `Cc1nn(C)c(C)c1-c1ccnc(N2CCCN(CC(C)C)CC2)n1`, the cytotoxicity at 10 µM worked out at 5.78%.
Regarding `Cc1ccnc(N2CCN(C[C@]3(O)CCCN4CCCC[C@@H]43)CC2)c1`, the cytotoxicity at 10 µM was 3.78%.
For the compound `Cc1ocnc1C(=O)N(Cc1cccnc1)C[C@@H]1CCC(=O)N1`, the cytotoxicity at 10 µM was found to be 8.83%.
Take `CN1CCN(Cc2ccc(-c3ccc(C(N)=O)cc3)nc2)CC1`: the cytotoxicity at 10 µM was determined as 5.58%.
`CCO[C@H]1CN(C)C[C@@H]1NC(=O)c1cc(C)nc2c(C)cccc12`: the cytotoxicity at 10 µM was 3.28%.
For `Cc1cc(C)n(C2CCN(C(=O)c3cn4ccsc4n3)C2)n1` (stereo not given), the cytotoxicity at 10 µM was 6.59%.
Take `Cc1ccc(C(=O)N2CCC(=O)N(CC3CC3)C(C(C)C)C2)c(=O)[nH]1` (stereo not given): the cytotoxicity at 10 µM was -15%.
With `Cc1cnccc1NCCNC(=O)C1CCCN(Cc2ccco2)C1` (stereo not given), the cytotoxicity at 10 µM was -7.67%.
Take `CCCc1nc(C(=O)NCCCn2nnc3ccccc32)cs1`: the cytotoxicity at 10 µM was -14%.
As for `CC(CNc1nccc(C(C)C)n1)Oc1cccnc1` (stereo not given), the cytotoxicity at 10 µM amounted to 4.34%.
In the case of `COc1ncccc1-c1ncccc1NC(=O)C(C)C` it was 3.78%; in that of `Cc1cccnc1CN1CCN(C(=O)CCn2ccc(=O)[nH]c2=O)CC1`, 1.99%; in that of `C[C@@H]1CN(C(=O)C2(Cn3cccn3)CC2)CC[C@@]1(O)C1CC1`, -2.6%.
With `CCc1ncc(C(=O)N2CC(Oc3ccccc3Cl)C2)cn1`, the cytotoxicity at 10 µM worked out at 45.7%.
In the case of `Cc1cccc(CN2CCCC(O)(CNCc3ncccc3C)C2=O)c1` (stereo not given), the cytotoxicity at 10 µM was -7.4%.
Take `CN1CCC2(CC1)CN(C(=O)c1onc3ccccc13)CCCN2C`: the cytotoxicity at 10 µM was 8.31%.
For `CC(C)(C)n1cc(C(=O)N2CCN(Cc3ccncc3)CC2)cn1`, the cytotoxicity at 10 µM is -12.8%.

The values above are taken from ChEMBL document CHEMBL4513216, “Probing the Open Global Health Chemical Diversity Library for Multistage-Active Starting Points for Next-Generation Antimalarials” (ACS Infect Dis, 2020).
